Measurements: ChEMBL document CHEMBL1134639, “Conformationally restricted analogues of 1N,14N-bisethylhomospermine (BE-4-4-4): synthesis and growth inhibitory effects on human prostate cancer cells” (2001)
pIC50: −log10 of the molar value.

Columns and labels:
Type in all cases: functional
PC-3 = test: Inhibition of cell growth was determined in PC-3 cell line of human prostate tumor using MTT assay, on day 6 after treatment; details: read-out: ID50 (the source's name)
In short: (§1)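 MTT growth assay on human prostate tumour cells seeded in microtitre plates and incubated overnight at 37 °C in humidified 95% air/5% CO₂. Diluted drug stocks were added to the middle 8 columns, with buffer controls in the outer columns. Each concentration was run in quadruplicate. ID₅₀ is the concentration giving 50% growth inhibition on day 6 of treatment.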

DuPro = test: Inhibition of cell growth was determined in DUPRO cell line of human prostate tumor using MTT assay, on day 6 after treatment; details: read-out: ID50 (the source's name); in short: as §1
LNCaP [1] = test: Inhibition of cell growth was determined in LNCaP cell line of Human prostate tumor using MTT assay, on day 6 after treatment; details: read-out: ID50 (the source's name); in short: as §1
DU-145 = test: Inhibition of cell growth was determined in DU145 cell line of human prostate tumor using MTT assay, on day 6 after treatment; details: read-out: ID50 (the source's name); in short: as §1
LNCaP [2] = test: Inhibition of cell growth was determined in LNCaP cell line of human prostate tumor using MTT assay, on day 6 after treatment; details: 144 h, read-out: ID50 (the source's name); in short: as §1

Structure (SMILES)	pIC50 (LNCaP [1]; Homo sapiens, LNCaP, 144 h)	pIC50 (PC-3; Homo sapiens, PC-3, 144 h)	pIC50 (DU-145; Homo sapiens, DU-145, 144 h)	further results
CCNCCCCNCC1CC1CNCCCCNCC (stereo in doubt; 4)	–	–	–	pIC50 (PC-3): 5.80; pIC50 (DuPro): 7.23; pIC50 (LNCaP [1]): 6.68; pIC50 (DU-145): 7.80
CCNC/C=C\CNC/C=C\CNC/C=C\CNCC	6.11	–	–	–
CCNCCCCNCC1CCC1CNCCCCNCC (stereo in doubt; 13)	–	5.33	7.68	pIC50 (DuPro): 6.52; pIC50 (LNCaP [1]): 6.15
CCNCCCCNCc1ccccc1CNCCCCNCC	< 4.51	< 4.51	–	pIC50 (DuPro; Homo sapiens, DuPro, 144 h): < 4.51
CCNCCCCNCC1CC1CNCCCCNCC (stereo in doubt; 7)	6.77	5.85	7.70	–
CCNCCCCNCC1CCC1CNCCCCNCC (stereo in doubt; 10)	–	–	–	pIC50 (DuPro): 7.10; pIC50 (LNCaP [1]): 6.68

More lines, main results first:

pIC50 (LNCaP [1]; Homo sapiens, LNCaP, 144 h)	pIC50 (PC-3; Homo sapiens, PC-3, 144 h)	pIC50 (DU-145; Homo sapiens, DU-145, 144 h)	Structure (SMILES)	further results
–	6.15	7.52	CCNCCCCNCCCCNCCCCNCC [DIETHYLHOMOSPERMINE]	pIC50 (LNCaP [2]): 7.00; pIC50 (DuPro; Homo sapiens, DuPro, 144 h): 6.70
5.66	–	–	CCNCCCCNCC#CCNCCCCNCC	pIC50 (PC-3; PC-3, 144 h): < 4.51; pIC50 (DuPro; 144 h): 5.49
6.30	–	6.66	CCNCCCCNC/C=C/CNCCCCNCC	–
6.16	< 4.51	–	CCNC/C=C\CNC/C=C\CNCCCCNCC	–
7.19	< 4.51	7.52	CCNCCCCNC/C=C\CNCCCCNCC	–
5.52	6.15	6.89	CCNC/C=C\CNCCCCNC/C=C\CNCC	–
6.68	–	–	CCNC/C=C\CNCCCCNCCCCNCC	–
